In data set [1] the test system is A549. Nature of the data set: Antiproliferative activity against human A549 cells assessed as reduction in cell viability incubated for 4 days by coulter counter method. Type of data set: functional, cell-based. An outline of the steps: (§1)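 Cancer cells were seeded at 50,000 per well in DMEM with 5% FBS. They were exposed to six compound doses for 4 days, with DMSO as vehicle control and a reference inhibitor as positive control. Cells were counted by Coulter counter. Survival ratio is treated cell number over vehicle cell number. IC50 was taken from dose–response curves. Triplicate experiments.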

Data set [2] relates to MDA-MB-231. The experiment in a line: Antiproliferative activity against human MDA-MB-231 cells assessed as reduction in cell viability incubated for 4 days by coulter counter method. The format is functional, cell-based. The gist of the method: as §1
For data set [3], the system named is HeLa. The experiment in a line: Antiproliferative activity against human HeLa cells assessed as reduction in cell viability incubated for 4 days by coulter counter method. Type of data set: functional, cell-based. The gist of the method:
as §1

Data set [4] deals with CWR22R. Nature of the data set: Antiproliferative activity against human 22Rv1 cells assessed as reduction in cell viability incubated for 4 days by coulter counter method. The format is functional, cell-based. The gist of the method:
as §1

Data set [5] in a line: Stability of compound in cell culture medium assessed as compound hydrolysis measured after 0.5 hrs. The format is physicochemical.
A short description of data set [6]: Stability of compound in cell culture medium assessed as compound hydrolysis measured after 1 hr. Type of data set: physicochemical.
Data set [7] can be described thus: Stability of compound in cell culture medium assessed as compound hydrolysis measured after 3 hrs. Type of data set: physicochemical.
A short description of data set [8]: Stability of compound in cell culture medium assessed as compound hydrolysis measured after 8 hrs. Type of data set: physicochemical.
A short description of data set [9]: Stability of compound in cell culture medium assessed as compound hydrolysis measured after 24 hrs. The format is physicochemical.
In data set [10] the test system is PC-3. The experiment in a line: Antiproliferative activity against human PC3 cells assessed as reduction in cell viability incubated for 4 days by coulter counter method. Type of data set: functional, cell-based. The conditions noted are these: PC-3, 96 h. The gist of the method: (§2)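 Cells seeded at 50,000 per well in DMEM with 5% FBS, exposed to six concentrations of compound for 4 days; DMSO as vehicle control. Cell numbers counted on a Coulter counter; survival ratio = treated/vehicle cell count. IC50 taken from dose-response curves. Triplicate experiments, mean ± SD.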

Data set [11] concerns SK-OV-3. Nature of the data set: Antiproliferative activity against human SKOV3 cells assessed as reduction in cell viability incubated for 4 days by coulter counter method. The format is functional, cell-based. The note with it: SK-OV-3, 96 h. The gist of the method: as §2
Data set [12] is described as follows: Drug concentration in ovariectomized nu/nu mouse plasma at 10 mg/kg, ip measured after 0.5 hrs by UHPLC-MS analysis. The format is ADME, organism-based. The conditions noted are these: female.
Data set [13] in a line: Drug concentration in ovariectomized nu/nu mouse plasma at 10 mg/kg, ip measured after 1 hr by UHPLC-MS analysis. The format is ADME, organism-based. The conditions noted are these: female.
A short description of data set [14]: Drug concentration in ovariectomized nu/nu mouse plasma at 10 mg/kg, ip measured after 3 hrs by UHPLC-MS analysis. Type of data set: ADME, organism-based. The conditions noted are these: female.
Data set [15] in a line: Drug concentration in ovariectomized nu/nu mouse plasma at 10 mg/kg, ip measured after 8 hrs by UHPLC-MS analysis. Type of data set: ADME, organism-based. The note with it: female.
Data set [16] in a line: Cmax in ovariectomized nu/nu mouse at 10 mg/kg, ip measured upto 24 hrs by UHPLC-MS analysis. The format is ADME, organism-based. Details: dose 10 mg/kg, route intraperitoneal. The conditions noted are these: female, in vivo.
Data set [17] in a line: Tmax in ovariectomized nu/nu mouse at 10 mg/kg, ip measured upto 24 hrs by UHPLC-MS analysis. The format is ADME, organism-based. The note with it: female, in vivo.
Data set [18] is described as follows: Half life in ovariectomized nu/nu mouse at 10 mg/kg, ip measured upto 24 hrs by UHPLC-MS analysis. The format is ADME, organism-based. The conditions noted are these: female, in vivo. An outline of the steps: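 Female ovariectomized Nu/Nu mice, 4–6 weeks old, received a single 10 mg/kg i.p. dose as an ethanol solution. Blood was drawn from the orbital sinus at 0.5, 1, 3, 8 and 24 h, one sampling per group, into EDTA. Plasma was spun at 4 °C and stored at −80 °C. Parent and metabolites were quantified by C18 UHPLC–TSQ Vantage MS/MS.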

Data set [19] can be described thus: AUC in ovariectomized nu/nu mouse at 10 mg/kg, ip measured upto 24 hrs by UHPLC-MS analysis. Type of data set: ADME, organism-based. Details: dose 10 mg/kg, time < 24 hr, route intraperitoneal. The conditions noted are these: female, in vivo.

For the molecule `OB(O)c1cccc(-c2nc(N3CCOCC3)c3oc4ncccc4c3n2)c1`, the Activity entry in data set [1], in data set [2], in data set [3] and in data set [4] was “Dose-dependent effect” each time. The Drug degradation amounted to 2.39 µM in [5]; 3.08 µM in [6]; 3.52 µM in [7]; 3.55 µM in data set [8]; 3.53 µM in [9].

For the molecule `Oc1cccc(-c2nc(N3CCOCC3)c3oc4ncccc4c3n2)c1` [PI-103], the IC50 in data set [1] (A549, 96 h) is 180 nM; in data set [2] (MDA-MB-231, 96 h) it was 140 nM; in [3] (96 h), 160 nM; in data set [4] (22Rv1, 96 h), 100 nM; in data set [10], 170 nM; in data set [11] it was 110 nM. For the same molecule, the Drug degradation amounted to 0.05 µM in data set [5]; 0.08 µM in [6]; 0.12 µM in data set [7]; 0.12 µM in data set [8]; 0.14 µM in data set [9]. The concentration at 0.5 h in [12] was 0.1 ng/mL. The concentration at 1 h in data set [13] amounted to 1.4 ng/mL. Moreover, the concentration at 3 h in [14] amounted to 1 ng/mL. The same molecule yielded a concentration at 8 h in data set [15] of 0.3 ng/mL. Besides, the highest level in data set [16] (Cmax) was 1.4 ng/mL. In data set [17], the Tmax came out at 1 h. In [18], this molecule showed a half-life of 2 h. Further, the exposure (AUC) at 24 h in data set [19] is 9.7 ng·h/mL.

For the origin of these results see ChEMBL document CHEMBL4622914, “Development of a bioavailable boron-containing PI-103 Bioisostere, PI-103BE” (Bioorg Med Chem Lett, 2020).
